Assay results taken from ChEMBL document CHEMBL1130323, “Synthesis and anti-HIV activity of novel N-1 side chain-modified analogs of 1-[(2-hydroxyethoxy)methyl]-6-(phenylthio)thymine (HEPT)” (J Med Chem, 1997).

Legend:
MT4 = test: Effective concentration required to achieve 50% inhibition of HIV-1 multiplication in human T-4 lymphoblastoid cell line MT-4 IIIB; type: functional, cell-based
In short: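 MT-4 cells infected with 50 TCID50 of HIV-1 IIIB and allowed 30 min adsorption, then washed. Cells were cultured with graded compound concentrations for 5 days. Protection from virus-induced cytopathogenicity was read by MTT reduction to formazan (OD 540 nm). IC50 was taken from a median effect plot. Means of at least two separate experiments.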

CEM-SS = test: Effective concentration required to achieve 50% inhibition of HIV-1 multiplication in human T-4 lymphoblastoid cell line CEM-SS/LAI; type: functional, cell-based
In short: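 CEM-SS cells infected with 100 TCID50 of HIV-1 Lai and allowed 30 min adsorption, then free virus was washed off. Cells were cultured with graded compound concentrations for 5 days. Virus production was read as reverse transcriptase activity of virions in culture supernatants. IC50 was taken from a median effect plot. Means of at least two separate experiments.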

[1] = Concentration which reduces the cell viability by 50% (CEM-SS / MT-4); type: functional; details: Homo sapiens
In short: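 Cytotoxicity measured on uninfected CEM-SS or MT-4 cells by MTT assay in the same experiment as the antiviral test, with cells cultured with graded compound concentrations for 5 days. Formazan read as OD at 540 nm. CC50 is the concentration reducing viability by 50%, calculated from a median effect plot. Means of at least two separate experiments.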

Structure (SMILES) | IC50 (CEM-SS) [nM] | IC50 (MT4) [nM] | CC50 [1] [nM]
CCc1c(Sc2ccccc2)n(C/C=C/c2ccc([N+](=O)[O-])s2)c(=O)[nH]c1=O | 940 | > 1000 | > 1000
CCc1c(Sc2cc(C)cc(C)c2)n(C/C=C/c2cccs2)c(=O)[nH]c1=O | 28 | 40 | > 1000
Cc1c(Sc2ccccn2)n(COCCSc2ccccn2)c(=O)[nH]c1=O | 440 | 8000 | > 1000
CCc1c(Sc2ccccc2)n(C/C=C/c2ccco2)c(=O)[nH]c1=O | 8 | 170 | > 1000
CCc1c(Sc2cc(C)cc(C)c2)n(COCc2ccccc2)c(=O)[nH]c1=O |  | 3.2 | 
Cc1c(Sc2ccccc2)n(C/C=C/C2CCCCC2)c(=O)[nH]c1=O | > 1000 | > 1000 | > 1000
Cc1c(Sc2ccccc2)n(C/C=C/c2ccc([N+](=O)[O-])s2)c(=O)[nH]c1=O | > 1000 | > 1000 | > 1000
Cc1c(Sc2ccccc2)n(C/C=C/c2ccco2)c(=O)[nH]c1=O | 330 | > 1000 | > 1000
CCc1c(Sc2ccccc2)n(C/C=C/c2ccccc2)c(=O)[nH]c1=O | 16 | 190 | > 1000
CCc1c(Sc2cc(C)cc(C)c2)n(C/C=C/c2ccco2)c(=O)[nH]c1=O | 10 | 40 | > 1000
CCc1c(Sc2ccccc2)n(COCc2ccccc2)c(=O)[nH]c1=O |  | 5.9 | 
CCc1c(Sc2ccccc2)n(C/C=C/c2cc3ccccc3o2)c(=O)[nH]c1=O | 38 | > 1000 | > 1000
CCc1c(Sc2cc(C)cc(C)c2)n(C/C=C/c2ccccc2)c(=O)[nH]c1=O | 31 |  | > 1000
CCc1c(Sc2ccccc2)n(C/C=C/c2cccs2)c(=O)[nH]c1=O | 8 | 80 | > 1000
Cc1c(Sc2ccccc2)n(C/C=C/c2cccnc2)c(=O)[nH]c1=O | 150 | 100 | > 1000
Cc1c(Sc2ccccc2)n(COCCN(c2ccccc2)c2ccccc2)c(=O)[nH]c1=O | 8750 | > 10000 | > 1000
Cc1c(Sc2ccccc2)n(C/C=C/c2cc3ccccc3o2)c(=O)[nH]c1=O | > 1000 | > 1000 | > 1000
Cc1c(Sc2ccccc2)n(C/C=C/c2ccccc2)c(=O)[nH]c1=O | 230 | 2500 | > 1000

Further lines, with some results ahead:

IC50 (CEM-SS) [nM] | Structure (SMILES) | IC50 (MT4) [nM] | CC50 [1] [nM]
11400 | Cc1c(Sc2ccccc2)n(COCCNC(=O)CCCl)c(=O)[nH]c1=O | 40000 | > 1000
31000 | Cc1c(Sc2ccccc2)n(COCCN)c(=O)[nH]c1=O |  | > 1000
27500 | Cc1c(Sc2ccccc2)n(COCCN(CC#N)CC#N)c(=O)[nH]c1=O | > 100000 | > 1000
2200 | Cc1c(Sc2ccccc2)n(COCCI)c(=O)[nH]c1=O | > 10000 | > 1000
> 10000 | Cc1c(Sc2ccccc2)n(COCCNC(=O)c2ccccc2)c(=O)[nH]c1=O | > 10000 | > 1000
760 | Cc1c(Sc2ccccc2)n(COCCBr)c(=O)[nH]c1=O | 2800 | > 1000
> 1000 | Cc1c(Sc2ccccc2)n(COCCN(C(=O)c2ccccc2)C(=O)c2ccccc2)c(=O)[nH]c1=O | > 1000 | > 1000
90 | Cc1c(Sc2ccccc2)n(COCc2ccccc2)c(=O)[nH]c1=O | 740 | > 1000
55 | Cc1c(Sc2ccccc2)n(COCCNc2ccccc2)c(=O)[nH]c1=O | 1000 | > 1000
> 100000 | Cc1c(Sc2ccccc2)n(COCCNC(=O)CNCP(=O)(O)O)c(=O)[nH]c1=O | > 100000 | > 1000
> 100000 | Cc1c(Sc2ccccc2)n(COCCN2CCOCC2)c(=O)[nH]c1=O | > 100000 | > 1000
1000 | Cc1c(Sc2ccccn2)n(COCCSc2ccccc2)c(=O)[nH]c1=O | > 1000 | > 1000
> 1000 | Cc1c(Sc2ccccc2)n(COCCSc2ccccc2)c(=O)[nH]c1=O |  | > 1000
2000 | Cc1c(Sc2ccccc2)n(COCCO)c(=O)[nH]c1=O [HEPT] | 11000 | > 1000
140 | Cc1c(Sc2ccccc2)n(C/C=C/c2cccs2)c(=O)[nH]c1=O | > 1000 | > 1000
830 | Cc1c(Sc2ccccc2)n(COCCSc2ccccn2)c(=O)[nH]c1=O | > 1000 | > 1000
> 10000 | Cc1c(Sc2ccccc2)n(COCCNC(=O)CCP(=O)(O)O)c(=O)[nH]c1=O | > 10000 | > 1000
> 10000 | Cc1c(Sc2ccccc2)n(COCCN2CCNCC2)c(=O)[nH]c1=O | > 10000 | > 1000
